The test system of assay [1] is Staphylococcus aureus. The experiment in a line: Potency index, ratio of MIC of oxacillin to MIC of compound for antibacterial activity against Methicillin-resistant Staphylococcus aureus CCARM 3506 assessed as reduction in bacterial cell growth incubated for 24 hrs by ELISA. Format: functional.
For assay [2], the system named is Candida albicans. The experiment in a line: Antifungal activity against Candida albicans 7535 assessed as reduction in bacterial cell growth incubated for 24 hrs by ELISA. Format: functional. The conditions noted are these: Candida albicans, 7535, 24 h. Summed up:
(§1)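 MIC determined by serial dilution in 96-well microtiter plates. Strains used were E. coli 1924 and P. aeruginosa 2742 (Gram-negative), S. mutans 3289 (Gram-positive) and the fungus C. albicans 7535. Gatifloxacin, moxifloxacin, norfloxacin and oxacillin served as antibacterial reference agents, and fluconazole as the antifungal reference.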
In general terms: ELISA stands for enzyme-linked immunosorbent assay.

For assay [3], the system named is Streptococcus mutans. The experiment in a line: Antibacterial activity against Streptococcus mutans KCTC3289 assessed as reduction in bacterial cell growth incubated for 24 hrs by ELISA. The conditions noted are these: KCTC3289, 24 h. Format: functional. An outline of the steps:
as §1

Assay [4] relates to Escherichia coli. The experiment in a line: Antibacterial activity against Escherichia coli 1924 assessed as reduction in bacterial cell growth incubated for 24 hrs by ELISA. In kind it is functional. The conditions noted are these: Escherichia coli, 1924, 24 h. Summed up:
as §1

Assay [5] concerns Staphylococcus aureus. Nature of the assay: Antibacterial activity against Quinolone-resistant Staphylococcus aureus CCARM 3505 assessed as reduction in bacterial cell growth incubated for 24 hrs by ELISA. Format: functional. The conditions noted are these: CCARM 3505, 24 h. Summed up: (§2)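 MICs determined by serial dilution in 96-well microtiter plates. The strain panel included Gram-positive S. aureus strains and multidrug-resistant clinical isolates. Gatifloxacin, moxifloxacin, norfloxacin and oxacillin served as antibacterial positive controls.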

In assay [6] the test system is Staphylococcus aureus. Nature of the assay: Antibacterial activity against Methicillin-resistant Staphylococcus aureus CCARM 3167 assessed as reduction in bacterial cell growth incubated for 24 hrs by ELISA. In kind it is functional. The settings on record: CCARM 3167, 24 h. An outline of the steps:
as §2

The target of assay [7] is T1, Tyrosine-protein phosphatase non-receptor type 1 (Homo sapiens, UniProt P18031).
T1 sequence (P18031 whole entry): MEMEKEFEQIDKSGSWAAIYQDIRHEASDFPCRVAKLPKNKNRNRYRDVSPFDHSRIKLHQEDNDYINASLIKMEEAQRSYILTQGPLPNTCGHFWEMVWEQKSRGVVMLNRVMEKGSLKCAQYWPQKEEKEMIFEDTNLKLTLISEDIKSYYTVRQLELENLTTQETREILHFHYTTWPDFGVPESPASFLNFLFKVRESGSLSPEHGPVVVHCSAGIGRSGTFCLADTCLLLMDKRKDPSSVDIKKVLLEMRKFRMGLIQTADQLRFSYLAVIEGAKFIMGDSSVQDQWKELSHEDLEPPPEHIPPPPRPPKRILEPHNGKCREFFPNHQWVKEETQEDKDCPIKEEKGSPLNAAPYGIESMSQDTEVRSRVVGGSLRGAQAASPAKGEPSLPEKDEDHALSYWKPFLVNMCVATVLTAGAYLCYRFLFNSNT
The experiment in a line: Inhibition of human recombinant GST-tagged PTP1B expressed in Escherichia coli BL21 (DE3) using pNPP as substrate measured for 2 mins by colorimetric analysis.

In assay [8] the test system is Staphylococcus aureus. The experiment in a line: Potency index, ratio of MIC of norfloxacin to MIC of compound for antibacterial activity against Methicillin-resistant Staphylococcus aureus CCARM 3167 assessed as reduction in bacterial cell growth incubated for 24 hrs by ELISA. Format: functional.
Assay [9] relates to Staphylococcus aureus. Nature of the assay: Antibacterial activity against Methicillin-resistant Staphylococcus aureus CCARM 3506 assessed as reduction in bacterial cell growth incubated for 24 hrs by ELISA. Format: functional. The settings on record: CCARM 3506, 24 h. Summed up: as §2
In assay [10] the test system is Staphylococcus aureus. The experiment in a line: Potency index, ratio of MIC of oxacillin to MIC of compound for antibacterial activity against Methicillin-resistant Staphylococcus aureus CCARM 3167 assessed as reduction in bacterial cell growth incubated for 24 hrs by ELISA. In kind it is functional.
Assay [11] relates to Staphylococcus aureus. The experiment in a line: Potency index, ratio of MIC of norfloxacin to MIC of compound for antibacterial activity against Methicillin-resistant Staphylococcus aureus CCARM 3506 assessed as reduction in bacterial cell growth incubated for 24 hrs by ELISA. In kind it is functional.
Assay [12] deals with Staphylococcus aureus. Nature of the assay: Antibacterial activity against Quinolone-resistant Staphylococcus aureus CCARM 3519 assessed as reduction in bacterial cell growth incubated for 24 hrs by ELISA. In kind it is functional. The conditions noted are these: CCARM 3519, 24 h. An outline of the steps: as §2
Assay [13] relates to Staphylococcus aureus. The experiment in a line: Antibacterial activity against Staphylococcus aureus RN4220 assessed as reduction in bacterial cell growth incubated for 24 hrs by ELISA. In kind it is functional. The settings on record: RN4220, 24 h. An outline of the steps:
as §2

Assay [14] has as its system Pseudomonas aeruginosa. The experiment in a line: Antibacterial activity against Pseudomonas aeruginosa 2742 assessed as reduction in bacterial cell growth incubated for 24 hrs by ELISA. In kind it is functional. The settings on record: Pseudomonas aeruginosa, 2742, 24 h. Summed up:
as §1

Assay [15] has as its system Staphylococcus aureus. Nature of the assay: Potency index, ratio of MIC of gatifloxacin to MIC of compound for antibacterial activity against Staphylococcus aureus KCTC503 assessed as reduction in bacterial cell growth incubated for 24 hrs by ELISA. Format: functional.
Assay [16] concerns Staphylococcus aureus. The experiment in a line: Antibacterial activity against Staphylococcus aureus KCTC209 assessed as reduction in bacterial cell growth incubated for 24 hrs by ELISA. Format: functional. The conditions noted are these: KCTC209, 24 h. An outline of the steps: as §2
The test system of assay [17] is Staphylococcus aureus. The experiment in a line: Antibacterial activity against Staphylococcus aureus KCTC503 assessed as reduction in bacterial cell growth incubated for 24 hrs by ELISA. In kind it is functional. The settings on record: KCTC503, 24 h. Summed up:
as §2

In assay [18] the test system is Escherichia coli. Nature of the assay: Potency index, ratio of MIC of gatifloxacin to MIC of compound for antibacterial activity against Escherichia coli 1924 assessed as reduction in bacterial cell growth incubated for 24 hrs by ELISA. In kind it is functional.
Assay [19] deals with Escherichia coli. The experiment in a line: Potency index, ratio of MIC of moxifloxacin to MIC of compound for antibacterial activity against Escherichia coli 1924 assessed as reduction in bacterial cell growth incubated for 24 hrs by ELISA. In kind it is functional.

SMILES strings stand for the structures. ≈ marks a conversion by molar mass, not a printed value.

As usually defined, the MIC is the lowest concentration that inhibits growth of the organism. One may read the IC50 as the point on the concentration scale where inhibition reaches its midpoint.

With `O=C(O)C(Cc1c[nH]c2ccccc12)N1C(=O)/C(=C/c2ccc3cc(OCc4ccc(Cl)cc4)ccc3c2)SC1=S` (configuration not stated), the Ratio came out at 64 in [1], 4 in assay [8], 64 in assay [10] and 4 in assay [11]. Besides, the MIC is above 64 µg/mL in assay [2]; 2 µg/mL (≈ 3.34 µM) in assay [3]; 2 µg/mL (≈ 3.34 µM) in [4]; 2 µg/mL (≈ 3.34 µM) in assay [5]; 2 µg/mL (≈ 3.34 µM) in [6]; 2 µg/mL (≈ 3.34 µM) in assay [9]. Also, the figures for the minimal inhibitory concentration (MIC) in assay [12], in assay [13] and in [14] were 4 µg/mL (≈ 6.68 µM), 2 µg/mL (≈ 3.34 µM) and above 64 µg/mL, respectively. Moreover, the half-inhibitory concentration (IC50) in assay [7] was found to be 0.72 µM.
Take `O=C(O)C(Cc1c[nH]c2ccccc12)N1C(=O)/C(=C/c2cccc(OCc3ccc(Cl)cc3)c2)SC1=S` (configuration not stated): the MIC in assay [2] is above 64 µg/mL; in [3], 2 µg/mL (≈ 3.64 µM); in assay [4], 2 µg/mL (≈ 3.64 µM); in assay [5] it was 2 µg/mL (≈ 3.64 µM); in assay [6], 2 µg/mL (≈ 3.64 µM); in assay [9], 4 µg/mL (≈ 7.29 µM). Besides, the minimal inhibitory concentration (MIC) in assay [12] is 4 µg/mL (≈ 7.29 µM); in [16] it was 2 µg/mL (≈ 3.64 µM); in assay [17], 2 µg/mL (≈ 3.64 µM); in [13] it was 2 µg/mL (≈ 3.64 µM); in assay [14], above 64 µg/mL. Besides, the IC50 in assay [7] is 5.76 µM. In assay [15], the Ratio was 2.
As for `COc1cc(/C=C2\SC(=S)N(C(Cc3c[nH]c4ccccc34)C(=O)O)C2=O)ccc1OCc1ccc(Cl)cc1Cl` (configuration not stated), the Ratio in assay [1] was 64; in [8], 4; in assay [10], 64; in assay [11], 4. Moreover, the MIC in [2] is above 64 µg/mL; in assay [3], 2 µg/mL (≈ 3.26 µM); in assay [4], 2 µg/mL (≈ 3.26 µM); in assay [5] it was 2 µg/mL (≈ 3.26 µM); in assay [6], 2 µg/mL (≈ 3.26 µM); in [9] it was 2 µg/mL (≈ 3.26 µM). Besides, the minimum inhibitory concentration (MIC) was 2 µg/mL (≈ 3.26 µM) in assay [12]; 2 µg/mL (≈ 3.26 µM) in assay [16]; 2 µg/mL (≈ 3.26 µM) in assay [17]; 2 µg/mL (≈ 3.26 µM) in assay [13]; above 64 µg/mL in [14]. Also, the IC50 in assay [7] worked out at 0.7 µM.
As to `O=C(O)C(Cc1c[nH]c2ccccc12)N1C(=O)/C(=C/c2ccc(OCc3ccc(Br)cc3)cc2)SC1=S` (configuration not stated), the Ratio in assay [1] is listed as 64; in [8] it was 4; in assay [18], 2; in assay [19] it was 2; in assay [10] it was 64; in assay [15], 2. Further, the Ratio in [11] was 4. Moreover, the minimum inhibitory concentration (MIC) in [2] is above 64 µg/mL; in [3], 1 µg/mL (≈ 1.68 µM); in assay [4], 1 µg/mL (≈ 1.68 µM); in [5] it was 2 µg/mL (≈ 3.37 µM); in assay [6] it was 2 µg/mL (≈ 3.37 µM); in [9] it was 2 µg/mL (≈ 3.37 µM). For the same molecule, the MIC in assay [12] is 2 µg/mL (≈ 3.37 µM); in [16], 4 µg/mL (≈ 6.74 µM); in assay [17] it was 2 µg/mL (≈ 3.37 µM); in [13] it was 1 µg/mL (≈ 1.68 µM); in assay [14] it was above 64 µg/mL. In addition, the half-maximal inhibitory concentration (IC50) in assay [7] is 2.6 µM.

The values above are taken from ChEMBL document CHEMBL4346701, “Synthesis and biological evaluation of tryptophan-derived rhodanine derivatives as PTP1B inhibitors and anti-bacterial agents” (Eur J Med Chem, 2019).
